Bioassay records as filed in PubChem.
APOBEC3A inh – blocks human APOBEC3A ssDNA deamination; P31941; recombinant A3A, FAM/TAMRA ssDNA deamination fluorescence; inhibition, % at 20 µM; hit rate 0.41% among 330,000;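 active = at least 40% inhibition at 20 µM here, with at most 30% in a related deaminase screen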
Target sequence (P31941 whole entry, looked up): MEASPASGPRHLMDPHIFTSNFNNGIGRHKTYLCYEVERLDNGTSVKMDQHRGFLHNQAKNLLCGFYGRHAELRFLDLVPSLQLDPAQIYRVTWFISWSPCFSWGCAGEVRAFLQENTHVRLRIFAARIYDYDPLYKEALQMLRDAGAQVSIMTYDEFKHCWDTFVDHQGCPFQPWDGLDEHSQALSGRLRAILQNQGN
ABHD5-PLIN5 inh – inhibitors of human ABHD5-perilipin-5 interaction | Split G. princeps luciferase complementation, luminescence, 4 h | inhibition, % at 4 µM | hit rate 0.78% among 360,000;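 active = inhibition above the mean inhibition across every tested compound plus 3 SD, cut at about 22% in these data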
PRMT1 FP inh – PRMT1 (human) inhibition, primary screen | hit rate 1.3% among 370,000 | Q99873 | inhibition, % at 2.79 µM | recombinant PRMT1, activity-based probe fluorescence polarization;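 active = inhibition above about 21% made by adding two undisclosed values, limit read from the data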
Target sequence (Q99873 whole entry, looked up): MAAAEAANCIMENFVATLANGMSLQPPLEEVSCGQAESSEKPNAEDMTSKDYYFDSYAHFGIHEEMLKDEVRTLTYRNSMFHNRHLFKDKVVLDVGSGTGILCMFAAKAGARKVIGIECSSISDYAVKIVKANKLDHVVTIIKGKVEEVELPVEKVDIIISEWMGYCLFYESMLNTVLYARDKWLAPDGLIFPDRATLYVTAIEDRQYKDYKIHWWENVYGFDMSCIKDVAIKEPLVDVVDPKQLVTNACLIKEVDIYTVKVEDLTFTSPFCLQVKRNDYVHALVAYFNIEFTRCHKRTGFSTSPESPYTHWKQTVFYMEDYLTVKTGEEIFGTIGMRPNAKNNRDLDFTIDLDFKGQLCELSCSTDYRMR
core dimer inh – blocks dimerization of HCV core protein; TR-FRET GST/Flag-core106 dimerization, 1536-well; inhibition, % at 5 µM; hit rate 0.33% among 300,000; AID 1899;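 active = inhibition above the mean of all tested compounds plus 3 SD, set per screening campaign, cut at about 45% in these data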
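assay system = GST-tagged and Flag-tagged HCV core protein residues 1-106 | controls = unlabelled core106 and no-GST-core106 wells | incubation = compound-protein-antibody incubation 4 h at 22.5 °C | probe or stimulus = Eu donor and XL665 acceptor anti-tag antibodies | read-out = % inhibition based on acceptor/donor emission ratio | signal = TR-FRET 671 and 617 nm emission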
APOBEC3G inh – APOBEC3G (human) deaminase inhibition | recombinant A3G, ssDNA deamination FAM/TAMRA fluorescence | inhibition, % at 20 µM | AID 493012 | hit rate 0.28% among 330,000 | Q9HC16;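 active = inhibition of at least 40% at 20 µM, with no more than 30% in the related APOBEC3A deaminase screen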
HCV NS3 hel inh – inhibitors of Hepatitis C virus NS3 helicase | hit rate 0.56% among 290,000 | AID 1800 | NS3 helicase DNA unwinding, Cy5 molecular beacon fluorescence | inhibition, % at 10.9 µM;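 active = inhibition above the mean of all tested compounds plus 3 SD, set per campaign, cut at about 35% in these data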
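Measured by: Cy5 fluorescence, 0 and 60 min reads / Assay system: NS3 helicase fragment of HCV / Control set: low DMSO, high thioflavine S at 110 µM / Times: 1 h reaction at 25 °C, ATP-initiated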
Numbers stand for hits. This is a sample that favours compounds with a hit; in the whole collection about 2.9% have one here.

`COC(=O)C1=C(C)N(Cc2cccc(C(F)(F)F)c2)C(=NCc2ccc(OC)cc2)NC1c1cccc(F)c1` (stereo not drawn) gave PRMT1 FP inh inactive.
`CCN(CC)S(=O)(=O)c1cccc(C(=O)N/N=C/c2cccc(O)c2O)c1` gave APOBEC3A inh inactive, ABHD5-PLIN5 inh inactive, PRMT1 FP inh inactive, core dimer inh inactive, APOBEC3G inh inactive and HCV NS3 hel inh 46.
For COc1ccc(C(=O)Nc2cc(-c3ccccc3)nn2-c2ccccc2F)cc1 the results were APOBEC3A inh inactive, ABHD5-PLIN5 inh inactive, PRMT1 FP inh inactive, core dimer inh inactive and APOBEC3G inh inactive.
`CCOC(=O)C1=C(COC(=O)CNS(=O)(=O)c2ccc(C)c(C)c2)NC(=O)NC1C` (stereo not drawn) gave ABHD5-PLIN5 inh inactive and PRMT1 FP inh inactive.
For CN1C(=O)c2c(sc3c2CCCC3)NC1c1ccccc1O (stereo not drawn) the results were APOBEC3A inh inactive, core dimer inh 55, APOBEC3G inh inactive and HCV NS3 hel inh inactive.
C#CCOCCOCCOCCNc1nc(N2CCN(C(=O)CCCCCCCCCCNC(=O)[C@@H](CCSC)n3cc(CCO)nn3)CC2)nc(N2CCN(C(=O)CCCCCCCCCCNC(=O)[C@H]([C@@H](C)CC)n3cc(CCCCN=C(N)N)nn3)CC2)n1 was read as APOBEC3A inh inactive, ABHD5-PLIN5 inh 57.3, core dimer inh inactive and APOBEC3G inh inactive.
`COc1ccc(S[C@]2(C(=O)N3CCN(c4ncccn4)CC3)CC(=O)N(C(=O)c3ccccc3)[C@@H]2c2ccc(OC)cc2)cc1` gave PRMT1 FP inh 24.0.
Screening CCCOc1ccc(N2C(=O)CC(SCCN)C2=O)cc1 (stereo not drawn) returned APOBEC3A inh inactive, ABHD5-PLIN5 inh inactive, PRMT1 FP inh 22.4, core dimer inh inactive, APOBEC3G inh inactive and HCV NS3 hel inh inactive.
For COCc1[nH]nc2c1C(c1ccc3c(c1)OCO3)N(c1ccc(OC)cc1)C2=O (stereo not drawn) the results were PRMT1 FP inh inactive.
For O=C(/C=C/c1ccco1)c1ccccc1O the results were APOBEC3A inh inactive, ABHD5-PLIN5 inh inactive, PRMT1 FP inh inactive, core dimer inh inactive, APOBEC3G inh inactive and HCV NS3 hel inh inactive.
For O=C(/C=C/c1ccc2c(c1)OCO2)c1ccc(F)cc1 the results were APOBEC3A inh inactive, ABHD5-PLIN5 inh 22, PRMT1 FP inh inactive, core dimer inh inactive, APOBEC3G inh inactive and HCV NS3 hel inh inactive.
`Cc1cc(Br)cn2c(Cc3cccc(F)c3)c(-c3cccc(Cl)c3)nc12` gave PRMT1 FP inh inactive.
For Cc1cc(Nc2cccc(Cl)c2)nc(NCc2ccccc2)n1 the results were APOBEC3A inh inactive, ABHD5-PLIN5 inh 22.3, PRMT1 FP inh inactive, core dimer inh inactive, APOBEC3G inh inactive and HCV NS3 hel inh inactive.
For COc1cccc(NC(=O)CN(C)C(=O)c2cc3c(s2)CCC3)c1 the results were APOBEC3A inh inactive, PRMT1 FP inh inactive, core dimer inh 59 and APOBEC3G inh inactive.
Cc1cc(NC(=O)c2ccc(N3CCCC3)c([N+](=O)[O-])c2)no1 was read as APOBEC3A inh inactive, ABHD5-PLIN5 inh inactive, PRMT1 FP inh inactive, core dimer inh 48.5, APOBEC3G inh inactive and HCV NS3 hel inh inactive.
Cc1ccc2nc(-c3ccco3)c(CC(C)(C)C)n2c1 was read as ABHD5-PLIN5 inh inactive and PRMT1 FP inh inactive.
O=C(CSc1ccc2c(c1)OCCO2)NCc1ccco1 was read as APOBEC3A inh inactive, ABHD5-PLIN5 inh inactive, PRMT1 FP inh 21.8, core dimer inh inactive, APOBEC3G inh inactive and HCV NS3 hel inh inactive.
`COc1ccc(NC(=O)CN(C)C(=O)c2cc3c(s2)CCC3)cc1` gave APOBEC3A inh inactive, ABHD5-PLIN5 inh inactive, core dimer inh 70 and APOBEC3G inh inactive.
For O=C(N[C@H](Cc1ccccc1)C(=O)N1CCN(CC(=O)N2CCCC2)CC1)[C@H]1O[C@@H](n2ccc(=O)[nH]c2=O)[C@H](O)[C@@H]1O the results were PRMT1 FP inh inactive.
COc1ccc(C2CC(=O)N3CN(c4ccccc4F)CSC3=C2C#N)cc1OC (stereo not drawn) was read as APOBEC3A inh inactive, ABHD5-PLIN5 inh inactive, PRMT1 FP inh inactive, core dimer inh inactive, APOBEC3G inh 46.2 and HCV NS3 hel inh inactive.
Cc1ccc([C@H]2N[C@]3(CCCN(Cc4ccc(Br)cc4)C3=O)[C@H]3C(=O)N(C)C(=O)[C@@H]23)cc1 was read as ABHD5-PLIN5 inh inactive and PRMT1 FP inh inactive.
O=C(C[n+]1ccc(C(=O)N/N=C/c2ccc(OCc3ccccc3)cc2)cc1)c1ccccc1 was read as APOBEC3A inh inactive, ABHD5-PLIN5 inh 26.3, PRMT1 FP inh inactive, core dimer inh inactive, APOBEC3G inh inactive and HCV NS3 hel inh inactive.
O=C(N/N=C/c1sc2ccccc2c1O)c1cccc2ccccc12 was read as ABHD5-PLIN5 inh inactive, PRMT1 FP inh 55.0, core dimer inh inactive and HCV NS3 hel inh inactive.
COc1cccc(-c2cnc(C(O)c3ccc(Cl)c(F)c3)[nH]2)c1 (stereo not drawn) was read as ABHD5-PLIN5 inh inactive and PRMT1 FP inh inactive.
`CC(C)(C)c1ccc(-c2nnc3sc(-c4ccccn4)nn23)cc1` gave APOBEC3A inh inactive, ABHD5-PLIN5 inh inactive, PRMT1 FP inh 22.1, core dimer inh inactive, APOBEC3G inh inactive and HCV NS3 hel inh inactive.
`O=C(NCC(=O)N1CCCCCCC1)c1ccc(Cl)c(Cl)c1` gave ABHD5-PLIN5 inh inactive and PRMT1 FP inh inactive.
CCOC(=O)C1=CN(Cc2ccco2)S(=O)(=O)N(C)C1CC (stereo not drawn) was read as APOBEC3A inh inactive, ABHD5-PLIN5 inh inactive, PRMT1 FP inh inactive and APOBEC3G inh inactive.
`COc1ccc(NC(=O)Cn2ncc(Cl)c(Cl)c2=O)cc1S(=O)(=O)N1CCOCC1` gave ABHD5-PLIN5 inh inactive, PRMT1 FP inh inactive, core dimer inh 50 and HCV NS3 hel inh inactive.
For COc1ccc(CNC(=O)C[C@H]2C[C@H](C(=O)N3CCCCC3)[C@@]3(C)c4[nH]c5cc(CCC(=O)N(C)C)ccc5c4CCN3C2=O)cc1OC the results were APOBEC3A inh inactive, ABHD5-PLIN5 inh inactive, PRMT1 FP inh inactive and APOBEC3G inh inactive.
Screening COc1ccc(C(=O)Oc2ccc3oc(=O)sc3c2)cc1 returned APOBEC3A inh inactive, ABHD5-PLIN5 inh 23, PRMT1 FP inh 76, core dimer inh inactive, APOBEC3G inh inactive and HCV NS3 hel inh inactive.
Nc1ccc(C(=O)Nc2ccc3c(O)cc(S(=O)(=O)O)cc3c2)cc1 was read as ABHD5-PLIN5 inh inactive and PRMT1 FP inh inactive.
For CCn1c2ccccc2c2cc(NC(=O)Cc3ccc(S(=O)(=O)N4CCOCC4)s3)ccc21 the results were APOBEC3A inh inactive, ABHD5-PLIN5 inh inactive, PRMT1 FP inh inactive, core dimer inh 60.0, APOBEC3G inh inactive and HCV NS3 hel inh inactive.
